Hck-Nef inh – inhibitors of human Hck kinase activated by Nef; P08631; 220,000 compounds, 0.68% hits; Recombinant Hck-YEEI plus Nef, Z-Lyte FRET kinase assay; inhibition, % at 20 µM;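 active = Hck-Nef kinase inhibition above about 50%, limit read from the data; inactive = inhibition below that limit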;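 note: 0% = DMSO with Hck plus Nef and 100% = Hck alone without Nef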
RanGTP-Imp inh – inhibitors of RanGTP-importin-beta interaction, primary screen, biochemical, FRET, CFP-Ran, YFP-importin-beta, homogeneous; 300,000 compounds, 1.1% hits; AID 2216; cell-free CFP-Ran/YFP-importin-beta FRET ratio; inhibition, % (test concentration not listed);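 active = more than half of the replicate wells show a fall in the fluorescence ratio signal beyond about 16%, limit read from the data, passing the limit was not always enough; inconclusive = exactly half of the replicate wells pass the set limit; inactive = fewer than half of replicates pass the limit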;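 note: 0% = DMSO wells and 100% = Ran loaded with GDP instead of GTP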
RBBP9 inhibitor – blocks human serine hydrolase RBBP9; recombinant RBBP9, FP-Rh probe fluorescence polarization; inhibition, % at 7.94 µM; 220,000 compounds, 0.2% hits;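 active = inhibition above the campaign mean of all tested compounds plus 3 SD, cut at about 14% in these data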;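 note: plate controls were DMSO wells with RBBP9 for no effect and wells lacking RBBP9 protein for full effect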
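Measured by – fluorescence polarization · Test system – RBBP9 protein · Input – 2.5 µM RBBP9 dispensing solution, before mixing · Measure – percent inhibition from mP, scaled between DMSO and no-protein wells · Benchmarks – DMSO-treated enzyme wells and wells lacking RBBP9 · Times – preincubation 30 min plus labeling 45 min at 25 °C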
Runt-CBFb FRET – inhibitors of human RUNX1 Runt domain binding to CBFb; Q01196+Q13951; Cerulean-Runt/Venus-CBFb FRET ratio 530/480, 1 h; inhibition, % at 20 µM; 220,000 compounds, 0.46% hits; AID 1496;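 active = inhibition over about 50% at 20 µM in the single-dose screen, limit read from the data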;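 note: 0% = DMSO wells and 100% = excess unlabeled CBFb competitor control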
Target sequence (Q01196 whole entry, looked up, the tested form may be a part): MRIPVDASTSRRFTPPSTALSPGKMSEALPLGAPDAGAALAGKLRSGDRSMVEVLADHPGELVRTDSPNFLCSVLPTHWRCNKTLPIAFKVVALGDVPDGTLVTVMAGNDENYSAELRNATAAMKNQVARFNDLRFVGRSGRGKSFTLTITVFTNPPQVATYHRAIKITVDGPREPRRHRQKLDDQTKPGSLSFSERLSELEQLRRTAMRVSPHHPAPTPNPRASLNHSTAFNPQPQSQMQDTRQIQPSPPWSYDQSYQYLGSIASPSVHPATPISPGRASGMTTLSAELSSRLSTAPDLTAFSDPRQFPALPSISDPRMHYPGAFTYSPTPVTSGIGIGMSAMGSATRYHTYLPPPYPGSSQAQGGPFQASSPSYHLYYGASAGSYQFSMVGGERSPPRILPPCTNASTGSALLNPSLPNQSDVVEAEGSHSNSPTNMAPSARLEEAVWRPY
Target sequence (Q13951 whole entry, looked up, the tested form may be a part): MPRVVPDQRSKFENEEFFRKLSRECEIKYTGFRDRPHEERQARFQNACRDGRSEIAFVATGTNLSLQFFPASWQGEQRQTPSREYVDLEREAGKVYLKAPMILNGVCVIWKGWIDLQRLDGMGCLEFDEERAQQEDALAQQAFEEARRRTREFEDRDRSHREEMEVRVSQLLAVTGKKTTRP
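Reagent – Venus-CBFb binding partner, 100 nM · Assay system – Cerulean-tagged RUNX1 Runt domain (FRET donor) fusion protein · Input – 100 nM per protein · Incubation – two 1 h room-temperature incubations shielded from light · Measured by – FRET fluorescence · Medium – Tris buffer pH 7.5 with salts and BSA · Benchmarks – unlabeled CBFb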
Runt-SMMHC FRET – Runt domain-CBFb-SMMHC interaction inhibition. AID 1434. Cerulean-Runt/Venus-CBFb-SMMHC FRET ratio 530/480, 1 h. inhibition, % at 20 µM. Q01196+Q13951. 220,000 compounds, 0.74% hits;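 active = mean inhibition across duplicate retests at 20 µM reaching about 50%, limit read from the data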;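 note: 0% = DMSO wells and 100% = wells with excess untagged CBFb-SMMHC; inhibitors lower the FRET ratio by blocking Runt binding to CBFb-SMMHC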
PfM18AAP inh – PfM18AAP enzyme inhibition; inhibition, % at 7.35 µM; 290,000 compounds, 1.2% hits; recombinant PfM18AAP, H-Glu-NHMec fluorogenic cleavage; AID 1822;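 active = inhibition above the campaign mean inhibition over all tested compounds plus 3 SD, cut at about 28% in these data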;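 note: 0% = plate median of test compound wells and 100% = 2 mM ZnCl2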
* hit, by the source's call; ? = inconclusive; / = not tested or not shown. Sampled rows, rich in hits. Any-hit rate of the full collection: about 2.9%.

SMILES	Hck-Nef inh	RanGTP-Imp inh	RBBP9 inhibitor	Runt-CBFb FRET	Runt-SMMHC FRET	PfM18AAP inh
Cc1ccc(/C=C2\Oc3cc(OCC(=O)NN)ccc3C2=O)o1	/	53.8*	/	/	/	10.3
Oc1ccc(-c2cn3ccccc3n2)cc1	33.7	-1.4	-3.1	-1.7	1.7	5.9
Cc1ccc2nc(N3CCN(C=O)CC3)nc(-c3ccccc3)c2c1	12.1	53.9*	-4.5	13.6	87.6*	8.1
COc1ccc(-n2ncc3c2CC(C)(C)CC3NC(=O)CCn2cncn2)cc1 (stereo unspecified)	/	?	/	/	/	1.0
COCc1cc(=O)[nH]c(=S)[nH]1	2.6	1.0	-0.5	-1.4	1.2	20.2
COc1ccc(C(=O)c2c[nH]cc2-c2ccccc2)cc1	1.7	3.6	-5.5	-1.0	-1.1	3.1
Cc1ccc(C)c2[nH]c(=O)c(CN(Cc3ccc4c(c3)OCO4)Cc3nnnn3Cc3ccco3)cc12	2.6	-0.9	-6.0	9.0	15.4	32.2*
COc1cc([N+](=O)[O-])ccc1NC(=O)NCc1ccccn1	/	0.2	/	/	/	-0.2
CC(C)(C)c1cc(C(=O)NCC(=O)OCC(=O)c2cccc([N+](=O)[O-])c2)cc(C(C)(C)C)c1	5.8	32.3*	-8.1	-4.8	-1.2	5.9
COC(=O)C1=C(C(=O)c2ccccc2)C(c2ccccc2)n2nnnc2N1 (stereo unspecified)	-25.0	3.9	-6.8	-9.3	-26.7	17.2
N=c1c(C(=O)NCc2ccc(F)cc2)cc2c(=O)n3ccccc3nc2n1Cc1cccnc1	10.9	180.6*	-0.6	19.5	59.0*	-2.8
Cc1cccn2c(=O)c3cc(C(=O)NC4CCCC4)c(=N)n(CCCN4CCOCC4)c3nc12	/	175.0*	/	/	/	8.5
NSc1nc(N)c2nc(-c3ccccc3)c(-c3ccccc3)nc2n1	20.0	36.2*	7.6	43.1	69.3*	14.4
O=c1cc(O)sc2ccccc12	-1.3	16.5*	5.8	0.1	2.7	-11.3
O=C(c1cccs1)c1ccc(-c2cccs2)s1	1.4	41.7*	-6.7	19.4	49.6	4.2
COc1cccc(CN2CC(C(=O)N3CCN(C(C)C)CC3)CCC2=O)c1 (stereo unspecified)	/	6.0	/	/	/	1.2
Cc1ccc(-n2c(C)nc3c(cnn3-c3ccc(C)c(C)c3)c2=O)cc1C	-0.3	30.1*	-2.2	-1.3	3.9	-9.0
CCN1CCN(C(=O)CSc2cc(=O)n(CC)c3ccccc23)CC1	0.4	36.8*	2.6	-0.9	-0.6	-5.8
O=C(NCc1cnn(-c2ccc(F)cc2)c1)C1CCC(=O)N(C2CC2)C1 (stereo unspecified)	/	2.2	/	/	/	-5.7
Cc1oc(-c2ccccc2)[n+]([O-])c1C	-0.8	-4.2	-5.2	0.6	-0.3	-4.6
COc1ccc(CN2CCC(n3nccc3NC(=O)C3CCCC3)CC2)cc1	/	0.5	/	/	/	-3.3
Cc1cccc(NC(=S)N/N=C/c2ccc(Cl)c([N+](=O)[O-])c2)c1	0.0	44.1*	-8.4	-0.2	-24.7	1.6
COc1ccccc1C(=O)NNc1ncc(C)s1	/	-1.4	/	/	/	31.2*
COc1cc(/C=N/NC(=O)c2sc3nc(C)cc(C)c3c2N)ccc1O	51.5*	?	-0.1	20.0	31.6	9.9
COC(=O)c1sc(NC(=O)c2cc(-c3ccccc3)nc3ccccc23)c(C#N)c1C	-0.7	0.2	-1.2	44.5	31.4	45.4*
SMILES	Hck-Nef inh	RanGTP-Imp inh	RBBP9 inhibitor	Runt-CBFb FRET	Runt-SMMHC FRET	PfM18AAP inh
O=C(NC1CCCCCC1)c1ccc(Br)o1	/	-1.1	/	/	/	-3.5
CCOC(=O)C1C(=O)C=C(c2ccc(NS(C)(=O)=O)cc2)CC1c1ccco1 (stereo unspecified)	-3.3	6.3	-8.3	78.8*	-19.8	-3.7
Cc1cc(C(=O)Nc2sc3c(c2C#N)CCCC3)no1	4.5	-4.6	-4.3	41.1	23.2	4.7
O=c1[nH]c(NCCO)c(N=Cc2ccccc2)c(=O)[nH]1	/	163.9*	/	/	/	/
COc1ccc(-c2cc3ccc(OCC(N)=O)cc3oc2=O)cc1OC	/	3.3	/	/	/	-16.8
COc1ccccc1CCNC(=O)c1cc(-c2ccncc2)nc2ccc(Br)cc12	51.1*	1.0	0.1	-4.1	-5.4	14.7
CCCn1c(=N)c(S(=O)(=O)c2ccccc2)cc2c(=O)n3ccccc3nc21	-7.0	198.3*	-2.2	21.6	84.0*	-6.0
COc1ccc(C2=C/C(=C/c3cccnc3)C(=O)O2)cc1OC	-2.0	-15.1	-5.3	-16.3	-59.5	-4.8
O=C(O)COCc1nc2ccccc2s1	24.4	-1.5	-5.2	-0.6	-1.5	30.3*
CS(=O)(=O)C1=NSC2=NC(=O)/C(=C\c3ccc(-c4ccccc4)o3)C(=N)N21	-1.4	/	-1.6	39.2	82.3	3.5
COc1ccc(N2CSC3=C(C#N)C(c4cc(OC)ccc4OC)CC(=O)N3C2)c(OC)c1 (stereo unspecified)	-0.3	13.1	3.2	13.9	11.9	17.9
O=C(c1ccc(Cl)cc1Cl)N1CCN(c2ccc(N3CCOCC3)nn2)CC1	/	1.8	/	/	/	/
CC(=O)NC1C(=O)N(CCN2CCOCC2)c2ccc(Br)cc21 (stereo unspecified)	/	-3.9	/	/	/	30.2*
CCN(C(=O)CSc1ncccn1)C1CCS(=O)(=O)C1 (stereo unspecified)	/	-0.7	/	/	/	-1.4
Cc1cc([N+](=O)[O-])nn1CC(=O)NCCCN1CCOCC1	/	-3.1	/	/	/	-4.2
CN1CCCN(C(=O)c2cc(=O)[nH]c3ccccc23)c2nc3ccccc3nc21	0.9	5.8	-6.3	2.6	3.3	10.2
CCCn1nc(NC(=O)c2cccs2)c2cc3ccccc3nc21	14.1	60.8*	-4.2	/	50.2*	1.6
Cc1ccc(S(=O)(=O)N2CCOC2CNC(=O)C(=O)NCCCN2CCOCC2)cc1 (stereo unspecified)	/	8.8	/	/	/	5.5
O=C(COc1cc(Cl)c(Cl)cc1Cl)Nn1cnnc1	0.2	0.5	-5.2	0.4	-2.3	29.8*
Cc1ccc(S(=O)(=O)c2cc3c(=O)n4ccccc4nc3n(CCc3ccccc3)c2=N)cc1	/	64.2*	/	/	/	-6.4
N=c1oc2c3c4c(cc2cc1C(=O)Nc1ccccc1)CCCN4CCC3	0.8	133.4*	-0.2	32.4	60.9*	6.8
CCCC(=O)Nc1nn(CC(C)C)c2nc3cc(C)ccc3cc12	/	28.1*	/	/	/	-8.9
COc1ccc(C(=O)NCC(=O)N/N=C/C=C/c2ccccc2)cc1OC	-12.6	-1.1	-1.1	0.0	0.3	1.1
COc1ccc(/C=C(\C#N)C(=O)NCCc2ccccc2)cc1OCc1ccccc1	1.1	-2.4	-9.2	-5.3	-1.8	9.1
O=C(OCCOCCN=C1NS(=O)(=O)c2ccccc21)c1ccc(F)cc1	/	-3.7	/	/	/	-12.4
N=c1c(C(=O)NC2CCCCC2)cc2c(=O)n3ccccc3nc2n1CCc1ccccc1	/	160.7*	/	/	/	2.5
